Data reported in ChEMBL document CHEMBL4613270, “Structure-Activity Relationship Study Enables the Discovery of a Novel Berberine Analogue as the RXRα Activator to Inhibit Colon Cancer” (J Med Chem, 2020).
Active and inactive are the calls of the source. The rule behind the calls is not given here.

Legend:
KM12C [1] = assay: Inhibition of cell proliferation of human KM12C cells at 25 to 50 uM incubated for 15 hrs by EdU assay; format: functional, cell-based
Outline: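 KM12C cells grown in MEM with 10% FBS, penicillin/streptomycin, nonessential amino acids and vitamins at 37 °C, 5% CO2. Proliferation was scored with an EdU incorporation kit, and cells were examined under a fluorescence microscope.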

HCT-116 = assay: Inhibition of cell proliferation of human HCT116 cells at 30 to 60 uM incubated for 15 hrs by EdU assay; format: functional, cell-based
Outline: (§1)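 Colon cancer cells treated for 15 h. Proliferation measured in 96-well plates using an EdU incorporation kit, with cells examined under a fluorescence microscope.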

SW-620 = assay: Inhibition of cell proliferation of human SW620 cells at 40 to 80 uM incubated for 15 hrs by EdU assay; format: functional, cell-based; outline: as §1
[2] = molecular target: T1, Retinoic acid receptor RXR-alpha (Homo sapiens) (UniProt P19793); assay: Activation of RXRalpha in human HCT116 cells assessed as […] protein expression at 30 to 60 uM incubated for 15 hrs by Western blot analysis; format: cell-based; details: HCT-116
T1 sequence (whole entry): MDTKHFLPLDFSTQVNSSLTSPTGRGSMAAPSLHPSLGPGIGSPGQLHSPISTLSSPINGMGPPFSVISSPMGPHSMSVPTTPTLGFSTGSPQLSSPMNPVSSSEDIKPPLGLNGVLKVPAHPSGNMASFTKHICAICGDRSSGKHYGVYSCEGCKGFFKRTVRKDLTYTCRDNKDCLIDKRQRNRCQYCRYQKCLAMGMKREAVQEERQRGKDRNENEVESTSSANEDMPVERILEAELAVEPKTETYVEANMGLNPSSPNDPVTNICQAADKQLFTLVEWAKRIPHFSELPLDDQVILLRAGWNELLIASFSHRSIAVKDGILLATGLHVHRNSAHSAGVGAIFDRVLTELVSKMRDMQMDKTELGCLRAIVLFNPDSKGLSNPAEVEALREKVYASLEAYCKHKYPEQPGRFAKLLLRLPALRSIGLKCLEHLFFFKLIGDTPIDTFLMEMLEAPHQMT

[3] = molecular target: T1, Retinoic acid receptor RXR-alpha (Homo sapiens); assay: Activation of RXRalpha in human KM12C cells assessed as increase transactivational activity on RXRE at 25 to 50 uM incubated for 15 hrs by luciferase reporter gene assay; format: cell-based
Outline: (§2)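 Endogenous RXRα transactivation on an RXRE luciferase reporter, lipofection-transfected; compound added 20 h post-transfection for 15 h; lysis in passive lysis buffer at 4 °C, 1 h; firefly and Renilla luciferase activities read by dual-luciferase assay.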

[4] = molecular target: T1, Retinoic acid receptor RXR-alpha (Homo sapiens); assay: Activation of RXRalpha in human HCT116 cells assessed as increase transactivational activity on RXRE at 30 to 60 uM incubated for 15 hrs by luciferase reporter gene assay; format: cell-based; details: HCT-116; outline: as §2
[5] = molecular target: T2, Retinoic acid receptor RXR-alpha (Homo sapiens, UniProt P19793); assay: Binding affinity to His-tagged RXRalpha LBD (unknown origin) expressed in Escherichia coli strain BL21 (DE3) by fluorescence quenching analysis
T2 sequence (P19793 whole entry): T1 sequence (whole entry)
Outline: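 His-RXRα-LBD expressed from pET15b in E. coli BL21(DE3), induced with 0.1 mM IPTG at 16 °C for 16 h, purified on Ni-NTA. Protein held at 1 μM in PBS pH 7.4 and titrated with ligand (2–30 μM). Excitation 280 nm, emission scanned 290–600 nm, DMSO blank subtracted, each spectrum measured three times. Apparent Kd taken from the titration curve.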

[6] = molecular target: T1, Retinoic acid receptor RXR-alpha (Homo sapiens); assay: Activation of RXRalpha in human HCT116 cells assessed as inhibition of Wnt/beta-catenin-dependent transcriptional activity at 30 to 60 uM incubated for 15 hrs by TOP/FOP luciferase assay; format: cell-based; details: HCT-116
Outline: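 TOP/FOP reporter: cells co-transfected by lipofection with pRL-TK plus TOPflash or FOPflash; compound added 20 h after transfection for 15 h; passive lysis at 4 °C, 1 h; firefly and Renilla luciferase measured by dual-luciferase assay.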

[7] = molecular target: T1, Retinoic acid receptor RXR-alpha (Homo sapiens); assay: Activation of RXRalpha in human SW620 cells assessed as reduction in c-Myc protein expression at 40 to 80 uM incubated for 15 hrs by Western blot analysis; format: cell-based; details: SW-620
[8] = molecular target: T1, Retinoic acid receptor RXR-alpha (Homo sapiens); assay: Activation of RXRalpha in human KM12C cells assessed as reduction in Cdc2 protein expression at 25 to 50 uM incubated for 15 hrs in presence of RXRalpha shRNA by Western blot analysis; format: cell-based
[9] = molecular target: T1, Retinoic acid receptor RXR-alpha (Homo sapiens); assay: Activation of RXRalpha in human KM12C cells assessed as reduction in Cdc2 mRNA expression at 25 to 50 uM incubated for 15 hrs in presence of RXRalpha shRNA by real-time PCR analysis; format: cell-based
[10] = molecular target: T1, Retinoic acid receptor RXR-alpha (Homo sapiens); assay: Activation of RXRalpha in human KM12C cells assessed as increase in p21 (WAF1/CIP1) protein expression at 25 to 50 uM incubated for 15 hrs in presence of RXRalpha shRNA by Western blot analysis; format: cell-based
KM12C [11] = assay: Antitumor activity against human KM12C cells xenografted in BALB/c mouse assessed as inhibition of tumor growth at 100 mg/kg, ig dosed daily for 15 days relative to control; format: functional; details: po, 360 h, read-out: TGI
Outline: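 Nude mice received subcutaneous injections of KM12C cells (1×10⁶ in 100 μL HBSS) into both flanks. After seven days, tumour-bearing mice (80–200 mm³) were randomized into three groups. Daily intragastric dosing at 100 mg/kg, or CMC-Na vehicle, for 15 days. Tumours then excised and weighed; inhibition rate calculated versus vehicle.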

[12] = molecular target: T1, Retinoic acid receptor RXR-alpha (Homo sapiens); assay: In-vivo activation of RXRalpha in BALB/c mouse xenografted with human KM12C cells assessed as effect on PCNA protein expression at 100 mg/kg, ig dosed daily for 15 days by immunohistochemistry analysis; format: functional, organism-based
[13] = Hepatotoxicity in BALB/c mouse xenografted with human KM12C cells assessed as induction of necrotic hepatocytes at 100 mg/kg, ig dosed daily for 15 days by H and E staining; format: toxicity, organism-based; details: in vivo, po, 360 h
[14] = Toxicity in human HIEC6 cells assessed a reduction in cell viability at 6.25 to 100 uM incubated for 15 hrs by MTT assay; format: cell-based
Outline: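 HIEC-6 cells grown in MEM with 4% FBS, HEPES, GlutaMAX and 10 ng/mL EGF. MEF cells grown in DMEM high glucose with 10% FBS. Cells plated at 1×10⁴ per well and treated with a concentration series for 15 h. Viability read by MTT: 4 h at 37 °C, DMSO solubilization, absorbance at 570 nm.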

[15] = Toxicity in BALB/c mouse xenografted with human KM12C cells assessed as effect on biochemical parameter by measuring TBIL level at 100 mg/kg, ig dosed daily for 15 days by automatic chemistry analyzer based analysis (reference value: 0.28 +/- 0.024 umol/L); format: organism-based; details: in vivo, po, 360 h
[16] = Bioavailability in Sprague-Dawley rat at 100 mg/kg, ig measured after 0.083 to 36 hrs by LC-MS/MS analysis; format: ADME, organism-based; details: in vivo, po
Outline: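 SD rats (200 ± 20 g) randomized to three groups; single intragastric dose of 100 mg/kg or vehicle (0.5% CMC-Na). Tail-vein blood (0.5 mL) drawn at 0.083, 0.25, 0.5, 1, 2, 4, 8, 12, 24 and 36 h. Plasma separated by centrifugation at 2000 rpm for 10 min, frozen at -80 °C, then quantified by LC-MS/MS.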

Compound	inhibition (KM12C [1])	inhibition (HCT-116)	inhibition (SW-620)	Activity [2]	Activity [3]	Activity [4]	Kd [5] [µM]	Activity [6]	Activity [7]	Activity [8]	Activity [9]	Activity [10]	inhibition in vivo at 100 mg/kg (KM12C [11]) [%]	Activity [12]	Activity [13]	Activity [14]	Activity [15] [µmol/L]	bioavailability [16] [%]
COc1ccc2c(c1)CC[n+]1cc3c(OC)cccc3cc1-2.[Cl-]	Active	Active	Active	Active	Active	Active	18.9	Active	Active	inactive	inactive	inactive	69.1	Active	Non-Toxic	Non-Toxic	0.21	14.2
COc1ccc2cc3[n+](cc2c1OC)CCc1cc2c(cc1-3)OCO2.[Cl-] [BERBERINE CHLORIDE]	–	–	–	–	–	–	24.8	Active	Active	–	–	–	33.6	Active	–	–	0.26	0.544
